Data taken from ChEMBL document CHEMBL4376840, “Application of Fluorine- and Nitrogen-Walk Approaches: Defining the Structural and Functional Diversity of 2-Phenylindole Class of Cannabinoid 1 Receptor Positive Allosteric Modulators” (J Med Chem, 2020).
The source made the active and inactive calls. The calls are words filed in the database; no cut-off is given here.

How the values were obtained:
[1] = Half life in human liver microsomes at 1 uM up to 45 mins in presence of NADPH by LC-MS/MS analysis
[2] = Half life in rat liver microsomes at 1 uM up to 45 mins in presence of NADPH by LC-MS/MS analysis
[3] = target: Cannabinoid receptor 1 (Mus musculus) (UniProt P47746); test: Positive allosteric modulation activity at CB1 receptor in C57BL/6 mouse hippocampal neurons assessed as increase in depolarization-induced suppression of excitation at 1 uM at -70 mV holding potential by whole cell patch clamp assay
Mus musculus [4] = test: Potentiation of […] WIN55212-2-induced reduction in intraocular pressure in ocular normotensive C57BL/6J mouse assessed as change in IOP at 0.2% administered topically to eye measured after 1 hr by tonometry; type: functional
Mus musculus [5] = test: Potentiation of […] WIN55212-2-induced reduction in intraocular pressure in ocular normotensive C57BL/6J mouse assessed as change in IOP at 0.2% administered topically to eye measured after 6 hrs by tonometry; type: functional
Mus musculus [6] = test: Potentiation of […] WIN55212-2-induced reduction in intraocular pressure in ocular normotensive C57BL/6J mouse assessed as change in IOP at 0.2% administered topically to eye measured after 12 hrs by tonometry; type: functional
Mus musculus [7] = test: Reduction of intraocular pressure in ocular hypertensive NEE mouse harboring Sh3pxd2b deletion mutant at 0.2% administered topically to eye after 1 hr by tonometry; type: functional
How it was run: (§1)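 Ocular hypertensive NEE mice (1 bp deletion in Sh3pxd2b) received topical 0.2% compound alone. IOP change from baseline (time 0) was measured at 1, 6 and 12 h; paired t-tests.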

Mus musculus [8] = test: Reduction of intraocular pressure in ocular hypertensive NEE mouse harboring Sh3pxd2b deletion mutant at 0.2% administered topically to eye after 6 hrs by tonometry; type: functional; how it was run: as §1
[9] = Toxicity in C57BL/6 mouse assessed as catalepsy at 0.1 to 10 mg/kg, ip after 5 mins by bar holding assay; type: organism-based; conditions: in vivo
How it was run: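 Male C57BL/6 mice were given 0.1 – 10 mg/kg compound or vehicle (1:1:18 ethanol:cremaphor:saline). Catalepsy was assessed at 5 min as % MPE with a 60 sec maximum. n = 5–6.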

[10] = Toxicity in C57BL/6 mouse assessed as effect on hypothermia at 0.1 to 10 mg/kg, ip after 15 mins by thermometric method; type: organism-based; conditions: in vivo
How it was run: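 Male C57BL/6 mice were given 0.1 – 10 mg/kg compound or vehicle (1:1:18 ethanol:cremaphor:saline). Body temperature was measured at 15 min and expressed relative to vehicle (100%). n = 5–6.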

Mus musculus [11] = test: Antinociceptive activity in C57BL/6 mouse at 3 to 10 mg/kg, ip after 20 mins post treatment by warm water tail-flick assay; type: functional, organism-based
Mus musculus [12] = test: Reduction of intraocular pressure in ocular hypertensive NEE mouse harboring Sh3pxd2b deletion mutant at 0.2% administered topically to eye after 12 hrs by tonometry; type: functional, organism-based; how it was run: as §1
[13] = human, microsomes, 1 µM
[14] = rat, microsomes, 1 µM
[15] = buffer, pH 7.4, 2 h

Chain of Cannabinoid receptor 1 (Mus musculus) (P47746 whole entry): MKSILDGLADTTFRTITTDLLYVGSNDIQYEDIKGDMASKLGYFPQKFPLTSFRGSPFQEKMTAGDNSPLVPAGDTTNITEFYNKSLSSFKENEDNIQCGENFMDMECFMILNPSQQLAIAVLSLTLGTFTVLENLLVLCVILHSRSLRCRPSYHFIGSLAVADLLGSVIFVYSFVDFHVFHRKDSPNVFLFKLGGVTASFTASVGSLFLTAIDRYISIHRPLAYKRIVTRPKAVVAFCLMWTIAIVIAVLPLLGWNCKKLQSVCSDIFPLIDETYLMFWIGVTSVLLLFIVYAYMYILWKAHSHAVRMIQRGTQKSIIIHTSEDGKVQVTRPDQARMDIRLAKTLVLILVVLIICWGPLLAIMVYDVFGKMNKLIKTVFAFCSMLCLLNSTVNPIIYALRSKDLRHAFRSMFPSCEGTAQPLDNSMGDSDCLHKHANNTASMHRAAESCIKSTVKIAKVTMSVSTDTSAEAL

Q: With `O=[N+]([O-])CC(c1ncccc1F)c1c(-c2ccccc2)[nH]c2ccccc12` (stereo not given) as the molecule, how does the t1/2 [1] read?
A: 27.4 min

Q: What about the t1/2 [2] of the same molecule?
A: 4.08 min

Q: What about the Activity [3] of the same molecule?
A: Active

Q: What about the Activity (Mus musculus [4]) of the same molecule?
A: -0.7 mmHg

Q: And the Activity (Mus musculus [5])?
A: -0.6 mmHg

Q: What about the Activity (Mus musculus [6]) of the same molecule?
A: 0.1 mmHg

Q: What about the Activity (Mus musculus [7]) of the same molecule?
A: 2.5 mmHg

Q: What about the Activity (Mus musculus [8]) of the same molecule?
A: 3.6 mmHg

Q: What about the Activity [9] of the same molecule?
A: Non-Toxic

Q: What about the Activity [10] of the same molecule?
A: Non-Toxic

Q: What about the Activity (Mus musculus [11]) of the same molecule?
A: inactive

Q: And the inhibition (Mus musculus [12])?
A: inactive

Q: And the CLH [13]?
A: 84.5 µL/min

Q: What about the CLH [14] of the same molecule?
A: 556 µL/min

Q: And the Kinetic_solubility [15]?
A: 3.13 µM
